# Measured values of several laboratories.
# Protocols differ between the studies behind these lines.
# Target: Cytochrome P450 2C19 (CYP2C19, Homo sapiens, UniProt P33261)
# Observed: enzyme activity
# Mode: inhibitor
SMILES,method,host,medium,time,pH,IC50
CC(CN1c2ccccc2Sc2ccccc21)N(C)C (stereo not drawn),fluorescence,,,,,40.8 µM
CCc1cc(/C(C)=N/OCc2ccc(C3CCCCC3)c(C(F)(F)F)c2)ccc1CN1CC(C(=O)O)C1,,human,liver microsomes,20 min,,> 0.5 µM
CCCCCNC(=N)N/N=C/c1c[nH]c2ccc(OC)cc12,fluorescence,,,,,1.17 µM
CCOC(=O)C1CCN(C(=O)c2ccc(N(CC)Cc3cnc4nc(N)nc(N)c4n3)cc2)CC1,luciferase,,,,,6.76 µM
O=C(NCCN1CCCC1)c1cc(-c2ccc(CN3CCOCC3)cc2)nc2ccc(F)cc12,,human,liver microsomes,,,> 100 µM
Nc1nc(N)c2nc(CNc3ccc(C(=O)NCCc4ccccc4)cc3)cnc2n1,luciferase,,,,,15.1 µM
Cc1ccc2nc(-c3ccccc3)c(CNc3ccc(F)cc3)n2c1,,,,,,0.93 µM
CN(Cc1cnc2nc(N)nc(N)c2n1)c1ccc(C(=O)N2CCCCC2)cc1,luciferase,,,,,16.2 µM
C[C@H]1CN(c2n[nH]c3nc(N[C@H]4CC[C@H](NS(=O)(=O)CCC(F)(F)F)CC4)ncc23)CCO1,,,,,,> 100 µM
COc1ccc2[nH]c([S+]([O-])Cc3ncc(C)c(OC)c3C)nc2c1 (stereo not drawn),,human,liver microsomes,90 min,pH 7.4,0.662 µM
Nc1nc(N)c2nc(CNc3ccc(C(=O)c4ccccc4)cc3)cnc2n1,luciferase,,,,,25.1 µM
COc1ccc2cc3[n+](cc2c1OC)CCc1cc2c(cc1-3)OCO2,,,,,,> 10 µM
